# Measurements: ChEMBL document CHEMBL1121883, “1-(Naphthylalkyl)-1H-imidazole derivatives, a new class of anticonvulsant agents” (J Med Chem, 1981)
# Values joined by “and” are separate entries in the source; they are usually repeats but may differ in a detail not shown here. Equal values may be shown once.
# How the values were obtained:
# [1] = tested on: Mus musculus; assay: Anticonvulsant activity in mouse maximal electroshock assay following i.p. administration.; assay type: functional; details: ip
# How it was run: (§1)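 Male Hilltop ICR-derived mice (19-30 g), groups of 8-10, dosed ip with compound or aqueous vehicle. After 15 min pretreatment, a transcorneal 60-Hz, 50 mA shock was given for 0.2 s. Just before the shock, each mouse was tested on a horizontal wire (10 s). Quantal data were analysed by Litchfield-Wilcoxon to give ED50 with 95% confidence limits.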
# [2] = tested on: Mus musculus; assay: Protective index is defined as ND50 (i.p.) divided by MES ED50(i.p.); assay type: functional
# How it was run: (§2)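 Ratio of ND50 from the wire traction test to MES ED50, both measured by the same route (ip or oral) in the same animals. Quantal dose-response data for each were evaluated by Litchfield-Wilcoxon.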
# [3] = tested on: Mus musculus; assay: Dose causing a neurological deficit in 50% of mice after ip administration.; assay type: functional
# How it was run: (§3)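 Traction test in male Hilltop ICR-derived mice (19-30 g, groups of 8-10) just before electroshock, 15 min after ip or 30 min after oral dosing. Mice placed on a 16-gauge, 65-cm copper wire 40 cm above the table; deficit scored as failure to stay on for 10 s. ND50 with 95% limits by Litchfield-Wilcoxon.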
# [4] = tested on: Mus musculus; assay: Protective index defined as ND50 (p.o.) divided by MES ED50(op); assay type: functional; how it was run: as §2
# [5] = tested on: Rattus norvegicus; assay: Compound was evaluated for anticonvulsant activity by maximal electroshock assay(MES) in rat after po administration; 7.3-20; assay type: functional
# How it was run: (§4)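 Male Simonsen Sprague-Dawley-derived rats, 80-110 g, groups of 8-10, dosed with compound or aqueous vehicle; pretreatment 15 min after ip or 30 min after oral dosing. Transcorneal electroshock, 150 mA, 60 Hz, 0.2 s, given after the wire test. ED50 with 95% confidence limits from quantal data by Litchfield-Wilcoxon.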
# [6] = tested on: Mus musculus; assay: Dose of compound causing a neurological deficit in 50% of mice after ip administration; 35-49; assay type: functional; how it was run: as §3
# [7] = tested on: Rattus norvegicus; assay: Dose of compound causing a neurological deficit in 50% of rat after ip administration; 31-78; assay type: functional
# How it was run: (§5)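 Rats (Simonsen Sprague-Dawley-derived, 80-110 g, groups of 8-10) placed on a suspended 16-gauge, 65-cm copper wire just before electroshock. Deficit scored as inability to remain for 8 s. Pretreatment was 15 min ip or 30 min oral. Quantal data analysed by Litchfield-Wilcoxon to give ND50 with 95% limits.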
# [8] = tested on: Rattus norvegicus; assay: Compound was evaluated for anticonvulsant activity by maximal electroshock assay(MES) in rat after ip administration; […]; assay type: functional
# [9] = tested on: Mus musculus; assay: Dose of compound causing a neurological deficit in 50% of mice after po administration; 79-196; assay type: functional; how it was run: as §3
# [10] = tested on: Rattus norvegicus; assay: Dose of compound causing a neurological deficit in 50% of rat after po administration.; assay type: functional; how it was run: as §5
# [11] = tested on: Mus musculus; assay: Compound was evaluated for anticonvulsant activity by maximal electroshock assay(MES) in mice after po administration; 23-40; assay type: functional
# How it was run: (§6)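 Male Hilltop ICR-derived mice (19-30 g), groups of 8-10, given compound or aqueous vehicle orally. The transcorneal 60-Hz shock (50 mA, 0.2 s) followed a 30 min pretreatment and a wire-hang neurological check (10 s). ED50 and 95% confidence limits were obtained from quantal data by the Litchfield-Wilcoxon method.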
# [12] = tested on: Mus musculus; assay: Compound was evaluated for anticonvulsant activity by maximal electroshock assay(MES) in mice after ip administration; 8-13; assay type: functional; how it was run: as §1
# [13] = tested on: Mus musculus; assay: Compound was evaluated for anticonvulsant activity by maximal electroshock assay(MES) in mice after po administration; 13-23; assay type: functional; how it was run: as §6
# [14] = tested on: Mus musculus; assay: (§7) Lethal dose was measured in mice after ip administration.; assay type: functional
# How it was run: (§8)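 Male Simonsen ICR-derived mice (16-24 g), groups of three, given compound ip in increasing doses within a behavioral screen. Deaths counted on day 5, and LD50 estimated from 5-day survival. Quantal data analysed by the Litchfield-Wilcoxon method.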
# [15] = tested on: Mus musculus; assay: Dose of compound causing a neurological deficit in 50% of mice after po administration; 82-1100; assay type: functional; how it was run: as §3
# [16] = tested on: Rattus norvegicus; assay: Compound was evaluated for anticonvulsant activity by maximal electroshock assay(MES) in rat after ip administration; 1.5-6.7; assay type: functional
# [17] = tested on: Rattus norvegicus; assay: Compound was evaluated for anticonvulsant activity by maximal electroshock assay(MES) in rat after po administration; 4.5-19; assay type: functional; how it was run: as §4
# [18] = tested on: Rattus norvegicus; assay: Dose of compound causing a neurological deficit in 50% of rat after ip administration; 29-57; assay type: functional; how it was run: as §5
# [19] = tested on: Mus musculus; assay: Dose of compound causing a neurological deficit in 50% of mice after ip administration; 21-52; assay type: functional; how it was run: as §3
# [20] = tested on: Mus musculus; assay: Compound was evaluated for anticonvulsant activity by maximal electroshock assay(MES) in mice after ip administration; 14-33; assay type: functional; how it was run: as §1
# [21] = tested on: Mus musculus; assay: Dose of compound causing a neurological deficit in 50% of mice after ip administration; 32-90; assay type: functional; how it was run: as §3
# [22] = tested on: Rattus norvegicus; assay: Dose of compound causing a neurological deficit in 50% of rat after po administration.
# [23] = tested on: Mus musculus; assay: Compound was evaluated for anticonvulsant activity by maximal electroshock assay(MES) in mice after po administration.; assay type: functional; how it was run: as §6
# [24] = as §7; assay type: toxicity, organism-based; details: mouse, in vivo; how it was run: as §8
# [25] = tested on: Rattus norvegicus; assay: Compound was evaluated for anticonvulsant activity by maximal electroshock assay(MES) in rat after po administration.
# [26] = tested on: Mus musculus; assay: Dose causing a neurological deficit in 50% of mice following p.o. administration.; assay type: functional; how it was run: as §3
# [27] = tested on: Mus musculus; assay: Dose of compound causing a neurological deficit in 50% of mice after po administration.; assay type: functional; how it was run: as §3
# [28] = tested on: Mus musculus; assay: Compound was evaluated for anticonvulsant activity by maximal electroshock assay(MES) in mice after po administration; 15-26; assay type: functional; how it was run: as §6
# [29] = tested on: Rattus norvegicus; assay: Compound was evaluated for anticonvulsant activity by maximal electroshock assay(MES) in rat after po administration; 15-36; assay type: functional; how it was run: as §4
# [30] = tested on: Rattus norvegicus; assay: Compound was evaluated for anticonvulsant activity by maximal electroshock assay(MES) in rat after ip administration; 3.8-8.4; assay type: functional
# [31] = tested on: Mus musculus; assay: Dose of compound causing a neurological deficit in 50% of mice after ip administration; 41-246; assay type: functional; how it was run: as §3
# [32] = tested on: Rattus norvegicus; assay: Dose of compound causing a neurological deficit in 50% of rat after ip administration.; assay type: functional; how it was run: as §5
# [33] = tested on: Rattus norvegicus; assay: Compound was evaluated for anticonvulsant activity by maximal electroshock assay(MES) in rat after ip administration; 14-33; assay type: functional
# [34] = tested on: Mus musculus; assay: Dose of compound causing a neurological deficit in 50% of mice after ip administration; 80-115; assay type: functional; how it was run: as §3
# [35] = tested on: Mus musculus; assay: Compound was evaluated for anticonvulsant activity by maximal electroshock assay(MES) in mice after ip administration; 31-39; assay type: functional; how it was run: as §1
# [36] = tested on: Mus musculus; assay: Compound was evaluated for anticonvulsant activity by maximal electroshock assay(MES) in mice after po administration; 55-125; assay type: functional; how it was run: as §6
# [37] = tested on: Rattus norvegicus; assay: Compound was evaluated for anticonvulsant activity by maximal electroshock assay(MES) in rat after po administration; 30-125; assay type: functional; how it was run: as §4
# [38] = tested on: Rattus norvegicus; assay: Dose of compound causing a neurological deficit in 50% of rat after ip administration; 119-211; assay type: functional; how it was run: as §5
# [39] = tested on: Mus musculus; assay: Dose of compound causing a neurological deficit in 50% of mice after ip administration; assay type: functional; how it was run: as §3
# [40] = tested on: Mus musculus; assay: Compound was evaluated for anticonvulsant activity by maximal electroshock assay(MES) in mice after ip administration; assay type: functional; how it was run: as §1
# [41] = tested on: Rattus norvegicus; assay: Compound was evaluated for anticonvulsant activity by maximal electroshock assay(MES) in rat after ip administration.; assay type: functional
# [42] = tested on: Mus musculus; assay: Compound was evaluated for anticonvulsant activity by maximal electroshock assay(MES) in mice after ip administration; 18-48; assay type: functional; how it was run: as §1
# [43] = tested on: Mus musculus; assay: Dose of compound causing a neurological deficit in 50% of mice after ip administration; 57-91; assay type: functional; how it was run: as §3
smiles,measurement,setting,value
Cl.c1ccc2c(C3(Cn4ccnc4)SCCS3)cccc2c1,ED50,[1],26 mg/kg
same,PI,[2],2.2
same,ND50,[3],57 mg/kg
COC(Cn1ccnc1)c1ccc2ccccc2c1.Cl (centres undefined),PI,[4],3.9
same,ED50,[5],13 mg/kg
same,ND50,[6],42 mg/kg
same,ND50,[7],46 mg/kg
same,ED50,[8],3.8 mg/kg
same,ND50,[9],110 mg/kg
same,ND50,[10],>100 mg/kg
same,PI,[2],4.2
same,ED50,[11],28 mg/kg
same,ED50,[12],10 mg/kg
Cl.c1ccc(SC(Cn2ccnc2)(Sc2ccccc2)c2ccc3ccccc3c2)cc1,ED50,[1],> 60 mg/kg
same,ND50,[3],>60 mg/kg
Cl.c1ccc2cc(C3(Cn4ccnc4)OCCO3)ccc2c1,ED50,[13],18 mg/kg
same,LD50,[14],> 100 mg/kg
same,ND50,[15],173 mg/kg
same,ED50,[16],4.5 mg/kg
same,ED50,[17],10 mg/kg
same,ND50,[18],41 mg/kg
same,ND50,[10],>300 mg/kg
same,ND50,[19],31 mg/kg
COc1c(C(=O)Cn2ccnc2)ccc2ccccc12.Cl,ED50,[20],23 mg/kg
same,PI,[2],2.2
same,ND50,[21],51 mg/kg
Cl.c1ccc2cc(CCn3ccnc3)ccc2c1,ND50,[22],>100 mg/kg
same,PI,[4],>2.1
same,ED50,[23],47 mg/kg
same,ED50,[1],22 mg/kg
same,LD50,[24],> 100 mg/kg
same,ED50,[25],54 mg/kg
same,PI,[2],1.4
same,ND50,[26],>100 mg/kg
same,ND50,[3],31 mg/kg
Cl.O=C(CCn1ccnc1)c1ccc2ccccc2c1,ND50,[27],>100 mg/kg
same,PI,[4],>5 and >4
same,ED50,[28],20 mg/kg
same,ED50,[29],25 mg/kg
same,ED50,[30],5.9 mg/kg
same,ND50,[31],60 mg/kg
same,ND50,[10],>100 mg/kg
same,PI,[2],6 and >10
same,ED50,[12],10 mg/kg
same,ND50,[32],>60 mg/kg
CSC(Cn1ccnc1)c1ccc2ccccc2c1.Cl (centres undefined),ED50,[1],37 mg/kg
same,PI,[2],2.1
same,ND50,[3],76 mg/kg
OC(Cn1ccnc1)c1cccc2ccccc12 (centres undefined),PI,[4],>3.7 and >4.8
same,ED50,[33],24 mg/kg
same,LD50,[24],> 300 mg/kg
same,ND50,[10],>300 mg/kg
same,PI,[2],2.6 and 6.4
same,ND50,[34],89 mg/kg
same,ED50,[35],34 mg/kg
same,ND50,[26],>300 mg/kg
same,ED50,[36],82 mg/kg
same,ED50,[37],62 mg/kg
same,ND50,[38],153 mg/kg
C[S+]([O-])C(Cn1ccnc1)c1ccc2ccccc2c1.Cl (centres undefined),ND50,[39],>40 mg/kg
same,ED50,[40],> 40 mg/kg
Cl.c1ccc2cc(Cn3ccnc3)ccc2c1,ED50,[1],25 mg/kg
same,ND50,[3],32 mg/kg
same,ED50,[41],6.2 mg/kg
same,ND50,[32],32 mg/kg
CSC(Cn1ccnc1)(SC)c1ccc2ccccc2c1.Cl,LD50,[24],> 100 mg/kg
same,PI,[2],0.9
same,ND50,[3],29 mg/kg
Cl.c1ccc2cc(C3(CCn4ccnc4)SCCS3)ccc2c1,ED50,[1],15 mg/kg
same,PI,[2],2.2
same,ND50,[3],33 mg/kg
Cc1ccccc1OC(Cn1ccnc1)c1ccc2ccccc2c1.Cl (centres undefined),ED50,[42],33 mg/kg
same,PI,[2],2.1
same,ND50,[43],70 mg/kg
